From ChEMBL document CHEMBL1126878, “4,5-Dihydro-1-phenyl-1H-2,4-benzodiazepines: novel antiarrhythmic agents” (J Med Chem, 1993)

What was measured:
[1] = system: Cavia porcellus; test: Effective dose in vivo for cardiac refractoriness (ERP) using paced guinea pig model; type: functional
How it was run: (§1)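 Guinea pig paced in vivo model. Hemodynamics recorded in normal sinus rhythm; ERP measured during brief pacing at baseline and 10 min after dosing. Bolus of 1 mL/kg via left ventricular catheter for doses <10 mg/kg; higher doses infused over 1 min. Cumulative dosing every 15 min up to the maximally tolerated dose (dP/dt reduced >50%). ED20 (ERP +20 ms) and dP/dt20 (20% drop in LV pressure-rise rate) derived by linear regression of individual dose-response curves.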

[2] = system: Cavia porcellus; test: In vivo index of cardiac contractility using paced guinea pig model; type: functional; how it was run: as §1
[3] = target: Sodium channel protein type 5 subunit alpha (cardiac sodium channel) (Rattus norvegicus, UniProt P15389); test: in vitro; conditions: sodium channel from cardiac myocytes, probe [3H]batrachotoxin ([3H]BTX)
Sodium channel protein type 5 subunit alpha (cardiac sodium channel), sequence (P15389 whole entry): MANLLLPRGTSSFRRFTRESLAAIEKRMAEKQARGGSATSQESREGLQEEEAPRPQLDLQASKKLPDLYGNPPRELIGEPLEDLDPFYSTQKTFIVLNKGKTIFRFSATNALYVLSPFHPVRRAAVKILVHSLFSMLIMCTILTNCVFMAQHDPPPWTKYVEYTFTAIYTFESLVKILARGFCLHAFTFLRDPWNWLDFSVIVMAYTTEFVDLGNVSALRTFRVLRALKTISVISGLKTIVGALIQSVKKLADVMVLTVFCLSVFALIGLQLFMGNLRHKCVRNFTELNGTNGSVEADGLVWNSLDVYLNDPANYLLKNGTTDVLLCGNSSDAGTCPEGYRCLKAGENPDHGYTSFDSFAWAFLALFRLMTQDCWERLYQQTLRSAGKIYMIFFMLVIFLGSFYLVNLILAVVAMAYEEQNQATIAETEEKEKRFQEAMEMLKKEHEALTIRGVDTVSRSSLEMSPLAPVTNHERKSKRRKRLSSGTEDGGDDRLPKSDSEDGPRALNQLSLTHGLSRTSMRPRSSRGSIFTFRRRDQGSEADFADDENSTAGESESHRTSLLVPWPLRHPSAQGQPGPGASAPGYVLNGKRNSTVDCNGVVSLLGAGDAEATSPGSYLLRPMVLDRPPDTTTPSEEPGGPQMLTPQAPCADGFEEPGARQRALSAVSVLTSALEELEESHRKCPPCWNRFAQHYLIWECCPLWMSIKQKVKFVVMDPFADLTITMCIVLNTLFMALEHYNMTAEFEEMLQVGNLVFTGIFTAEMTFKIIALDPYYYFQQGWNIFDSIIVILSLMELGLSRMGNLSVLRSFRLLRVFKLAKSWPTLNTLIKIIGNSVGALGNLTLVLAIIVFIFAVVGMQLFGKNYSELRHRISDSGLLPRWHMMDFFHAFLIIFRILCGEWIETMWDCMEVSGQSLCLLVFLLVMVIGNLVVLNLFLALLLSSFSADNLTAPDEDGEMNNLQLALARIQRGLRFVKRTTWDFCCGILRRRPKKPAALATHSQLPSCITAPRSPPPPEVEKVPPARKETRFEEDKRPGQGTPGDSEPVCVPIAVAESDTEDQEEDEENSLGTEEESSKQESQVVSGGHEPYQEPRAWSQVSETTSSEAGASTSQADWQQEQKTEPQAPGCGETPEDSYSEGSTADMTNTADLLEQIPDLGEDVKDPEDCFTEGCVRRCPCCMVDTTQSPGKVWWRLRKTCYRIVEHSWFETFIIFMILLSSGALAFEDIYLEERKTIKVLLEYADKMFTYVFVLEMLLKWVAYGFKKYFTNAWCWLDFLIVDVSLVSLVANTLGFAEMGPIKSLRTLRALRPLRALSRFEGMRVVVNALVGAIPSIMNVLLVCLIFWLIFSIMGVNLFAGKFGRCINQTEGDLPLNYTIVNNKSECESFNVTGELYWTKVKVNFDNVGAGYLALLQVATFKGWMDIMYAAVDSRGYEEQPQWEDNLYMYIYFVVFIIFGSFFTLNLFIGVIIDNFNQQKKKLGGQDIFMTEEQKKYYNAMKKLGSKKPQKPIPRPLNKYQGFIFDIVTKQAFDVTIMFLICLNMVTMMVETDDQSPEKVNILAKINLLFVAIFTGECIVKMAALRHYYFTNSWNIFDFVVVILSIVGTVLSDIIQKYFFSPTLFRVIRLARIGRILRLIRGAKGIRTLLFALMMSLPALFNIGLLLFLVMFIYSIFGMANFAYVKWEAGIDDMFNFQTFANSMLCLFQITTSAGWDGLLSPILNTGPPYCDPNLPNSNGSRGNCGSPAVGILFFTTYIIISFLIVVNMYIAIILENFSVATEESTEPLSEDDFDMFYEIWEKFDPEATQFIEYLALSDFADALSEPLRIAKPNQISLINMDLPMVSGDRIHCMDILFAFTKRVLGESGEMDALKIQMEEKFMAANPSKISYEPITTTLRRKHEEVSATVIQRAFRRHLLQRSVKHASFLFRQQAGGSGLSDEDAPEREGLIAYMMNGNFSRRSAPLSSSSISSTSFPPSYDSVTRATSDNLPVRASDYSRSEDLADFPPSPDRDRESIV

| Compound | ED20 [1] | dP/dt20 [2] | inhibition at 10 µM [3] |
| --- | --- | --- | --- |
| CCC1=NC(COC)(c2ccccc2)c2ccccc2CN1C (stereo unspecified) | 2.5 mg/kg | 0.1 mg/kg | 45% |
| CN1Cc2ccccc2C(c2ccccc2)N=C1N1CCOCC1.Cl (stereo unspecified) | 0.6 mg/kg | 0.4 mg/kg | 49% |
| CN(C)CC1=NC(C)(c2ccccc2)c2ccccc2CN1C (stereo unspecified) | 0.8 mg/kg | 0.02 mg/kg | 57% |
| CCC1=NC(C(C)=O)(c2ccccc2)c2ccccc2CN1C.O=C(O)/C=C/C(=O)O (stereo unspecified) | 0.9 mg/kg | 0.45 mg/kg | 28% |
| CN1Cc2ccccc2C(c2ccccc2)N=C1CN1CCCCC1.O=C(O)/C=C/C(=O)O (stereo unspecified) | 0.4 mg/kg | 0.002 mg/kg | 94% |
| CCC1=NC(c2cccc3ccccc23)c2ccccc2CN1C (stereo unspecified) | 0.6 mg/kg | 0.2 mg/kg | 94% |
| CCN(CC)CCNC1=NC(c2ccccc2)c2ccccc2CN1C.O=C(O)/C=C/C(=O)O (stereo unspecified) | 0.7 mg/kg | 0.9 mg/kg | 98% |
| COc1ccc(C(=O)Nc2ccccc2CCC2CCCCN2C)cc1 (stereo unspecified) [ENCAINIDE] | 0.7 mg/kg | 0.003 mg/kg | 55% |
| CN1Cc2ccccc2C(c2ccccc2)N=C1c1ccccc1 (stereo unspecified) | 0.3 mg/kg | 1.1 mg/kg | 85% |
| CC1=NC(C)(c2ccccc2)c2ccccc2CN1C.O=C(O)/C=C/C(=O)O (stereo unspecified) | 0.8 mg/kg | 0.9 mg/kg | 71% |
| CN1C=NC(c2ccccc2)c2ccccc2C1 (stereo unspecified) | 1.4 mg/kg | 0.9 mg/kg | 68% |
| CN1Cc2ccccc2C(c2ccccc2)N=C1CCCc1ccccc1.Cl (stereo unspecified) | 0.2 mg/kg | 0.12 mg/kg | 100% |
| CCC1=NCc2ccccc2C(c2ccccc2)N1Cc1ccccc1.Cl (stereo unspecified) | > 3 mg/kg | 0.3 mg/kg | 97% |
| CCC1=NC(c2ccccc2)c2ccc3ccccc3c2CN1C (stereo unspecified) | 0.3 mg/kg | 0.06 mg/kg | 98% |
| CCOC(=O)CC1=NC(C)(c2ccccc2)c2ccccc2CN1C (stereo unspecified) | 0.3 mg/kg | 0.007 mg/kg | 79% |
| CCC1=NC(CC)(c2ccccc2)c2ccccc2CN1C (stereo unspecified) | 0.2 mg/kg | 0.1 mg/kg | 78% |
| CC1=NC(c2ccccc2)c2ccccc2CN1C (stereo unspecified) | 1.2 mg/kg | 0.9 mg/kg | 52% |
| CN1Cc2ccccc2C(Cc2ccccc2)N=C1CCc1ccccc1.O=C(O)/C=C/C(=O)O (stereo unspecified) | 0.2 mg/kg | 0.04 mg/kg | 97% |
| COc1ccc(C2N=C(CCc3ccccc3)N(C)Cc3ccccc32)cc1.Cl (stereo unspecified) | 0.1 mg/kg | 0.1 mg/kg | 95% |
| CN1Cc2ccccc2C(C)(c2ccccc2)N=C1CCc1ccccc1 (stereo unspecified) | 0.34 mg/kg | 0.9 mg/kg | 97% |
| CCCCC1=NC(c2ccccc2)c2ccccc2CN1C.Cl (stereo unspecified) | 0.1 mg/kg | 0.1 mg/kg | 83% |
| CN1Cc2ccccc2C(c2ccccc2)N=C1COc1ccccc1.Cl (stereo unspecified) | 0.3 mg/kg | – | 98% |
| CN1Cc2ccccc2C(c2ccccc2)N=C1N.Cl (stereo unspecified) | 1.7 mg/kg | 1 mg/kg | 91% |
| CN1Cc2ccccc2C(c2ccccc2)N=C1N1CCCC1 (stereo unspecified) | 0.2 mg/kg | – | 100% |

| Compound | ED20 [1] | dP/dt20 [2] | inhibition at 10 µM [3] |
| --- | --- | --- | --- |
| COc1ccc(CCC2=NC(c3ccccc3)c3ccccc3CN2C)cc1.Cl (stereo unspecified) | 0.1 mg/kg | 0.66 mg/kg | 91% |
| CC(C)C1=NC(C)(c2ccccc2)c2ccccc2CN1C (stereo unspecified) | 0.8 mg/kg | 0.7 mg/kg | 50% |
| CCC1=NC(c2ccccc2)c2ccccc2CN1.Cl (stereo unspecified) | 1.1 mg/kg | 0.2 mg/kg | 84% |
| CCC1=NC(c2ccccc2)c2ccccc2C(c2ccccc2)N1C (stereo unspecified) | > 20 mg/kg | 0.01 mg/kg | 97% |
| CCN(CC)CC1=NC(C)(c2ccccc2)c2ccccc2CN1C.Cl (stereo unspecified) | > 20 mg/kg | 0.01 mg/kg | 90% |
| CCC1=NC(c2ccccc2)c2ccccc2CN1C(C)C.Cl (stereo unspecified) | 0.2 mg/kg | 0.15 mg/kg | 87% |
| CCCC1=NC(c2ccccc2)c2ccccc2CN1C.Cl (stereo unspecified) | 0.4 mg/kg | 0.8 mg/kg | 72% |
| CCN(CC)CC(=O)Nc1c(C)cccc1C [LIDOCAINE] | 8 mg/kg | 4.3 mg/kg | 10% |
| CCC1=NC(c2ccccc2)c2ccccc2CN1Cc1ccccc1.Cl (stereo unspecified) | 1 mg/kg | 0.2 mg/kg | 98% |
| CN1Cc2ccccc2C(C)(c2ccccc2)N=C1CCl (stereo unspecified) | 0.4 mg/kg | 0.002 mg/kg | 82% |
| CCN(CC)CCNC(=O)c1ccc(NS(C)(=O)=O)cc1 [SEMATILIDE] | 1.9 mg/kg | 18.7 mg/kg | 0% |
| CN1CCN(CC2=NC(c3ccccc3)c3ccccc3CN2C)CC1.O=C(O)/C=C/C(=O)O (stereo unspecified) | 0.4 mg/kg | 0.1 mg/kg | 38% |
| CN1Cc2ccccc2C(C)(c2ccccc2)N=C1CN1CCOCC1 (stereo unspecified) | 2.4 mg/kg | 0.1 mg/kg | 51% |
| CC(C)NCC(O)c1ccc(NS(C)(=O)=O)cc1 (stereo unspecified) [SOTALOL] | 1.3 mg/kg | 1.9 mg/kg | 0% |
| CN(C)CC1=NC(c2ccccc2)c2ccccc2CN1C.O=C(O)/C=C/C(=O)O (stereo unspecified) | 0.6 mg/kg | – | 44% |
| CCCCCCCCC1=NC(c2ccccc2)c2ccccc2CN1C.Cl (stereo unspecified) | 0.2 mg/kg | 0.1 mg/kg | 81% |
| CCCCCC1=NC(c2ccccc2)c2ccccc2CN1C.Cl (stereo unspecified) | 0.1 mg/kg | 0.08 mg/kg | 95% |
| COc1ccc(OCC2=NC(c3ccccc3)c3ccccc3CN2C)cc1.Cl (stereo unspecified) | 0.1 mg/kg | 0.48 mg/kg | 98% |
| CN1Cc2ccccc2C(c2ccccc2)N=C1CCC1CCCCC1.Cl (stereo unspecified) | 0.1 mg/kg | 0.66 mg/kg | 98% |
| CN1Cc2ccccc2C(c2ccccc2)N=C1Cc1ccccc1.Cl (stereo unspecified) | 0.3 mg/kg | 0.15 mg/kg | 95% |
| CCC1=NC(Cc2ccccc2)c2ccccc2CN1C (stereo unspecified) | 0.2 mg/kg | 0.2 mg/kg | 84% |
| CN1Cc2ccccc2C(c2ccccc2)N=C1CN1CCOCC1.O=C(O)/C=C/C(=O)O (stereo unspecified) | 0.25 mg/kg | 0.11 mg/kg | 57% |
| CN1Cc2ccccc2C(c2ccccc2)N=C1COc1ccc(Cl)cc1 (stereo unspecified) | 0.2 mg/kg | 0.17 mg/kg | 100% |
| CN1Cc2ccccc2C(c2ccc(Cl)cc2)N=C1CCc1ccccc1 (stereo unspecified) | 0.2 mg/kg | 0.2 mg/kg | 96% |
